According to ChEMBL document CHEMBL1133534, “1,3-Diaryl-4,5,6,7-tetrahydro-2H-isoindole derivatives: a new series of potent and selective COX-2 inhibitors in which a sulfonyl group is not a structural requisite” (J Med Chem, 2000):
The source made the active and inactive calls. No cut-off for these calls is given here.

Legend:
[1] = molecular target: T1, Prostaglandin G/H synthase 2 (Mus musculus, UniProt Q05769); assay: Inhibition against prostaglandin G/H synthase 2 from mouse resident macrophages
T1 sequence (Q05769 whole entry): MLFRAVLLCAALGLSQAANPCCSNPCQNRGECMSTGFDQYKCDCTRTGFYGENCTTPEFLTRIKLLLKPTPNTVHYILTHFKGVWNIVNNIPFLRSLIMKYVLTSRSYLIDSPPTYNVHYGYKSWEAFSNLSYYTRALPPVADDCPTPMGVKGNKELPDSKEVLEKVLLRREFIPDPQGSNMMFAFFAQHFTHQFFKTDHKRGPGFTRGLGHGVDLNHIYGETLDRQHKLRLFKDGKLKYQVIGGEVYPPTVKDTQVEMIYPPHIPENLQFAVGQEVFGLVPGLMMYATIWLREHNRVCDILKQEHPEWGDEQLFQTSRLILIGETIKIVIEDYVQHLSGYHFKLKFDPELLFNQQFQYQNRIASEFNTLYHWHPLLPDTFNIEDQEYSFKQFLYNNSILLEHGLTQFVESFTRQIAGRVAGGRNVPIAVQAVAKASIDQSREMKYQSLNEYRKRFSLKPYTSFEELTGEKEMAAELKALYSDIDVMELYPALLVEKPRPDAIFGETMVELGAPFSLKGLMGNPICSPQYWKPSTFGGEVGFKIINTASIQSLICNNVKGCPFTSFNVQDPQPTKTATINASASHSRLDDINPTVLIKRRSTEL

[2] = molecular target: T2, Prostaglandin G/H synthase 1 (Mus musculus, UniProt P22437); assay: Inhibition against prostaglandin G/H synthase 1 from mouse resident macrophages
T2 sequence (P22437 whole entry): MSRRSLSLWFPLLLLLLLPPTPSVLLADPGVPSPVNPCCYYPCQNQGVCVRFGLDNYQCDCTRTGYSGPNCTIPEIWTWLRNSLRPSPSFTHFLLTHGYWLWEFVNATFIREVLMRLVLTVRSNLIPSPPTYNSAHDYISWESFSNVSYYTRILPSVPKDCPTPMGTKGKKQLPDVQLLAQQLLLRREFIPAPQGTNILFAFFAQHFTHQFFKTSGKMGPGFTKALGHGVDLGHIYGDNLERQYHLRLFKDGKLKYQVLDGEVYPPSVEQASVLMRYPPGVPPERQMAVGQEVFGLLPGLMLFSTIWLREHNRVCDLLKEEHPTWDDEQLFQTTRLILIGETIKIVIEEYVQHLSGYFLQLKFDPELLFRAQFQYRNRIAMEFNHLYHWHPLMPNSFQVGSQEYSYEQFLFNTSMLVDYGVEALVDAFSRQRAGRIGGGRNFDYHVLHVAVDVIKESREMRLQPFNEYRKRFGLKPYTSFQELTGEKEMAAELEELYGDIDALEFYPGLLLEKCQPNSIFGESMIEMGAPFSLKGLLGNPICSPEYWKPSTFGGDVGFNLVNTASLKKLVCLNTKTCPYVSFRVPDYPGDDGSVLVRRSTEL

[3] = (§1) Compound was evaluated for its effective dose to inhibit gastric PGE-2; format: functional; details: Mus musculus, Stomach
How it was run: (§2)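 Mice with air pouches (18 h old) were dosed orally with compound or vehicle. After 1 h, 500 µL sterile 1% carrageenan was injected into the pouch, and mice were killed 5 h later. Pouch lavage (heparinized HBSS) was cooled on ice, and PGE2 was measured by EIA after solid-phase extraction. Excised stomachs were rinsed and incubated 15 min in PBS, and supernatant PGE2 was measured by EIA. ED50 from 3 or 4 doses, at least 8 mice/group.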

[4] = tested on: Rattus norvegicus; assay: Effective dose for inhibition of edema of the non injected paw in rat
[5] = (§3) Compound was evaluated for its effective dose to inhibit exudate PGE-2; format: functional; details: Mus musculus
How it was run: (§4)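 Mice given compound or vehicle orally 18 h after air-pouch induction; 1 h later 500 µL sterile 1% carrageenan injected into pouch; sacrifice 5 h after carrageenan. Pouch lavaged with 2 mL heparinized HBSS, kept on ice, PGE2 measured by EIA after solid-phase extraction. ED50 from 3 or 4 dose points, at least 8 mice/group.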

[6] = tested on: Rattus norvegicus; assay: Effective dose for inhibition of edema after oral administration (95% confidence limits); format: functional
How it was run: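 Adjuvant-induced arthritis in female Lewis rats, with oral dosing. Edema of the noninjected paw was read at day 21, 10 rats/group. ED50 was estimated by linear regression with 95% confidence limits.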

[7] = Gastric toxicity of the compound.
How it was run: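 Male Swiss mice, fasted overnight with water, were dosed orally at 400 mg/kg or given vehicle, and killed by cervical dislocation 5 h later. The stomach was opened and mucosal damage scored blind from 0 (normal) to 5 (perforation). Mean ± SEM, 8 animals/group.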

[8] = species: Mus musculus; assay: Compound was evaluated for its effective dose to inhibit exudate PGE-2; In active; how it was run: as §4
[9] = molecular target: Prostaglandin G/H synthase 1 (Homo sapiens, UniProt P23219); assay: Tested in vitro for inhibition against Prostaglandin G/H synthase 1 in human blood
[10] = molecular target: T3, Prostaglandin G/H synthase 2 (Homo sapiens, UniProt P35354)
T3 sequence (P35354 whole entry): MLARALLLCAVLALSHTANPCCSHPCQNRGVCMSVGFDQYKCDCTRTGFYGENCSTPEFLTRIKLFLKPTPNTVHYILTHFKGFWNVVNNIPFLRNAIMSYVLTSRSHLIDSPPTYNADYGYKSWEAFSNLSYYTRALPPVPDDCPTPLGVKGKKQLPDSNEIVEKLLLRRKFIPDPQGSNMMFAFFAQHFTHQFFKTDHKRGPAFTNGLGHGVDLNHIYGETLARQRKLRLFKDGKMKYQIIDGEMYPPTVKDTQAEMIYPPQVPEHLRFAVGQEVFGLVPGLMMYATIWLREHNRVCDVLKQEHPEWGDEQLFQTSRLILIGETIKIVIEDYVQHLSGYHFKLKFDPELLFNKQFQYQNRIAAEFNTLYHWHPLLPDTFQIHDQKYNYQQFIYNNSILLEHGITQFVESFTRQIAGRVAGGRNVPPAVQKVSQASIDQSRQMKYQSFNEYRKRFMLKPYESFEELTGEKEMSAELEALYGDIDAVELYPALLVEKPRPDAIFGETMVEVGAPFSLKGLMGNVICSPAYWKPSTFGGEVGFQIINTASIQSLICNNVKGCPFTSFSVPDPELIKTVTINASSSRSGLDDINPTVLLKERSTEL

[11] = species: Mus musculus; assay: as §1; format: tissue-based; details: Stomach; how it was run: as §2
[12] = species: Mus musculus; assay: as §3; how it was run: as §4
[13] = tested on: Rattus norvegicus; assay: Inhibition of edema after oral administration at 2 mg/kg, twice daily; format: functional
How it was run: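 Adjuvant-induced arthritis in female Lewis rats. Compound was given orally at 2 mg/kg twice daily, and noninjected paw edema inhibition was read at day 21, 10 rats/group.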

[14] = tested on: Rattus norvegicus; assay: Inhibition of edema after oral administration at 2 mg/kg/day; format: functional
How it was run: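 Adjuvant-induced arthritis in female Lewis rats. Compound was given orally at 2 mg/kg/day, and noninjected paw edema inhibition was read at day 21, 10 rats/group.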

Chain of Prostaglandin G/H synthase 1 (Homo sapiens, UniProt P23219) (P23219 whole entry): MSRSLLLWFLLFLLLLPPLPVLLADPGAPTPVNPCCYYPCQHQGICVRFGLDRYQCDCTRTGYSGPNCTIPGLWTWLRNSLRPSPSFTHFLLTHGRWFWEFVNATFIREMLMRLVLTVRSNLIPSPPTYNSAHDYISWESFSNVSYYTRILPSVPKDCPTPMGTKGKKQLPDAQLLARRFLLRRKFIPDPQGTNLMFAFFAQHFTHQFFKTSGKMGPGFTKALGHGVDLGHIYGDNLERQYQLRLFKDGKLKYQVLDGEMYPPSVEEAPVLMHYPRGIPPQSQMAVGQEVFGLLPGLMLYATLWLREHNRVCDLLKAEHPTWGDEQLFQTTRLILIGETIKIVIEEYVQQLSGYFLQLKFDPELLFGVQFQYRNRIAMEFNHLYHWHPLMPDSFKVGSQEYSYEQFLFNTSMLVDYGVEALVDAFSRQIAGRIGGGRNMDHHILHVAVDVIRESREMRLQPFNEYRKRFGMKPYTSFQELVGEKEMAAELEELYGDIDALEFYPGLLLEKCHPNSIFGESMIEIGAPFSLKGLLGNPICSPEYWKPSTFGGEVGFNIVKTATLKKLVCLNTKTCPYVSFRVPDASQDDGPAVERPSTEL

| IC50 [1] [nM] | IC50 [2] [nM] | SMILES | also measured |
| --- | --- | --- | --- |
| 500 | > 1000 | CS(=O)(=O)Nn1c(-c2ccccc2)c2c(c1-c1ccccc1)CCCC2 |  |
| > 100 |  | Clc1cc2c(cc1Cl)C(c1ccccc1)NC2c1ccccc1 (centres undefined) |  |
|  | 500 | Cc1ccc(-c2[nH]c(-c3ccc(C)cc3)c3c2CCCC3)cc1 | IN [8]: inactive |
| 500 | 500 | CSc1ccc(-c2[nH]c(-c3ccc(SC)cc3)c3c2CCCC3)cc1 |  |
| > 1000 |  | CC1=C(C)Cc2c(c(-c3ccccc3)n(C)c2-c2ccccc2)C1 |  |
| 2.9 | 100 | Fc1ccc(-c2[nH]c(-c3ccc(F)cc3)c3c2CCC3)cc1 | ED50 [11]: > 80 mg/kg; ED50 [12]: 20 mg/kg; inhibition in vivo at 2 mg/kg [13]: 14%; Gastric score [7]: 0.7 |
|  | > 2500 | c1ccc([C@H]2N[C@H](c3ccccc3)c3ccccc32)cc1 | ED50 [11]: 100 mg/kg; ED50 [12]: 100 mg/kg |
| 2.6 | 100 | c1ccc(-c2[nH]c(-c3ccccc3)c3c2C2CCC3C2)cc1 | ED50 [11]: 80 mg/kg; ED50 [12]: 20 mg/kg; Gastric score [7]: 0.3 |
| > 100 |  | O=C(O)Cn1c(-c2ccccc2)c2c(c1-c1ccccc1)CCCC2 |  |
| > 100 | 1000 | c1ccc(-c2[nH]c(-c3ccccc3)c3c2CNC3)cc1 |  |
|  | 250 | c1ccc(-c2[nH]c(-c3ccccc3)c3c2CCC3)cc1 | ED50 [11]: 10 mg/kg; ED50 [12]: 20 mg/kg |
| 5 | > 5000 | Clc1ccc(-c2[nH]c(-c3ccc(Cl)cc3)c3c2CCCC3)cc1 | ED50 [11]: > 80 mg/kg; ED50 [12]: 20 mg/kg |
| 21.3 | 1000 | COc1ccc(-c2[nH]c(-c3ccc(OC)cc3)c3c2CCCC3)cc1 |  |
| 14.5 | > 100 | CC1=C(C)Cc2c(-c3ccccc3)[nH]c(-c3ccccc3)c2C1 |  |
| 1.6 | 250 | c1ccc(-c2[nH]c(-c3ccccc3)c3c2C2CCC3CC2)cc1 | ED50 [11]: > 40 mg/kg; ED50 [12]: > 40 mg/kg |
| 1.7 | 100 | Fc1ccc(-c2[nH]c(-c3ccc(F)cc3)c3c2CCCC3)cc1 | ED50 [11]: 50 mg/kg; ED50 [12]: 20 mg/kg; inhibition in vivo at 2 mg/kg/day [14]: 15% |
| > 1000 |  | Cn1c(-c2ccccc2)c2c(c1-c1ccccc1)CCCC2 |  |
|  | > 2500 | c1ccc(C2NC(c3ccccc3)c3ccccc32)cc1 (centres undefined) |  |
| 3.1 | 1000 | CC1Cc2c(-c3ccccc3)[nH]c(-c3ccccc3)c2CC1C (centres undefined) |  |
| 1.8 | 1000 | Nn1c(-c2ccccc2)c2c(c1-c1ccccc1)CCCC2 |  |
| 1.5 | 100 | c1ccc(-c2[nH]c(-c3ccccc3)c3c2CCCC3)cc1 | ED50 [11]: 50 mg/kg; ED50 [12]: 20 mg/kg |
| > 100 |  | c1ccc(CN2Cc3c(-c4ccccc4)[nH]c(-c4ccccc4)c3C2)cc1 |  |

More lines, now with the values behind:

| SMILES | IC50 [1] [nM] | IC50 [2] [nM] | also measured |
| --- | --- | --- | --- |
| CS(=O)(=O)c1ccc(-c2[nH]c(-c3ccc(F)cc3)c3c2C2CCC3C2)cc1 (centres undefined) | 700 | > 5000 |  |
| c1ccc(-c2cn3c(c2-c2ccccc2)CCC3)cc1 | 28.7 | 2500 |  |
| Cc1ccc(-c2cc(C(F)(F)F)nn2-c2ccc(S(N)(=O)=O)cc2)cc1 [CELECOXIB] |  |  | ED50 [3]: > 40 mg/kg; ED50 [4]: 0.37 mg/kg/day; ED50 [5]: 10 mg/kg; ED50 [6]: 0.32 mg/kg/day; Gastric score [7]: 0.7 |
| Fc1ccc(-c2[nH]c(-c3ccc(F)cc3)c3c2C2C=CC3C2)cc1 | 4.5 | 500 |  |
| Fc1ccc(-c2[nH]c(-c3ccc(F)cc3)c3c2C2CCC3CC2)cc1 | 0.6 | 230 | IC50 [9]: 30000 nM; IC50 [10]: 0.12 nM; ED50 [11]: > 20 mg/kg; ED50 [6]: 0.15 mg/kg/day; ED50 [12]: 3.5 mg/kg; Gastric score [7]: 0.3 |
| c1ccc(-c2sc(-c3ccccc3)c3ccccc23)cc1 | 10.9 | 1000 |  |
| C1=CC2CCC1c1c(-c3ccccc3)[nH]c(-c3ccccc3)c12 | 35.6 | > 1000 |  |
| COc1ccc2c(c1)c(CC(=O)O)c(C)n2C(=O)c1ccc(Cl)cc1 [INDOMETHACIN] |  |  | Gastric score [7]: 2.4 |
| c1cn(-c2ccc(-c3[nH]c(-c4ccc(-n5ccnc5)cc4)c4c3CCCC4)cc2)cn1 | > 100 | 1000 |  |
| Fc1ccc(-c2[nH]c(-c3ccc(F)cc3)c3c2C2CCC3C2)cc1 |  |  | IC50 [9]: 1000 nM; IC50 [10]: 0.08 nM; ED50 [11]: > 40 mg/kg; ED50 [6]: 0.35 mg/kg/day; ED50 [12]: 6.8 mg/kg; Gastric score [7]: 0.3 |
| c1ccc(-c2cc3n(c2-c2ccccc2)CCC3)cc1 | 10 | < 1000 |  |
| CNc1cc(-c2[nH]c(-c3ccc(F)c(NC)c3)c3c2C2CCC3C2)ccc1F | > 100 |  |  |
| c1ccc(-c2cc(-c3ccccc3)n3c2CCC3)cc1 | 50 | < 1000 |  |
| CC(=O)Nc1cc(-c2[nH]c(-c3ccc(F)c(NC(C)=O)c3)c3c2C2CCC3C2)ccc1F | > 100 |  |  |
| Fc1ccc(-c2[nH]c(-c3ccc(-n4ccnc4)cc3)c3c2CCCC3)cc1 | 42 | 500 |  |
| Fc1ccc(C2NC(c3ccc(F)cc3)c3ccccc32)cc1 (centres undefined) | > 100 |  |  |
| CS(=O)(=O)c1ccc(-c2[nH]c(-c3ccc(S(C)(=O)=O)cc3)c3c2C2CCC3C2)cc1 | > 10000 |  |  |
| c1cc(-c2[nH]c(-c3ccncc3)c3c2C2CCC3C2)ccn1 | > 100 |  |  |
